How the values were obtained:
Sus scrofa [1] = test: Mean residence time in Gottingen mini pig at 2 nmol/kg, sc; format: ADME, organism-based; details: in vivo
Outline: (§1)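 Göttingen mini-pigs received a single i.v. or s.c. dose, sized to individual body weight. Twelve blood samples were taken up to 288 h into ice-cooled EDTA tubes, then centrifuged at 4 °C. Plasma was frozen until GLP-1 analogue was measured by ELISA or LC/MS. Cl, Vz, T1/2, Tmax, MRT and F came from noncompartmental analysis.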

Sus scrofa [2] = test: Apparent volume of distribution in Gottingen mini pig at 2 nmol/kg, iv; format: ADME, organism-based; details: in vivo; outline: as §1
Sus scrofa [3] = test: Tmax in Gottingen mini pig at 2 nmol/kg, sc; format: ADME, organism-based; details: in vivo; outline: as §1
Mus musculus [4] = test: Antihyperglycaemic activity in sc dosed db/db mouse assessed as reduction of blood glucose level up to 48 hrs by glucose oxidase method; format: functional, organism-based
Outline: (§2)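 Male db/db mice (10–12 weeks old, blood glucose above 10 mM), group-housed, fed chow and acidified water ad libitum. Doses of 0.3–100 nmol/kg were given s.c. at 6 mL/kg in 50 mM phosphate with 0.05% Tween 80, pH 8. Tail-tip capillary blood glucose was measured by glucose oxidase at 0, 1, 2, 3, 6, 24 and 48 h. […] Values are mean ± SEM.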

Sus scrofa [5] = test: Clearance in Gottingen mini pig at 2 nmol/kg, iv; format: ADME, organism-based; details: in vivo; outline: as §1
Homo sapiens = species on record: Homo sapiens; test: Half life in human; format: ADME, organism-based; details: in vivo
Sus scrofa [6] = test: Bioavailability in Gottingen mini pig at 2 nmol/kg, sc; format: ADME, organism-based; details: in vivo; outline: as §1
Sus scrofa [7] = test: Half life in Gottingen mini pig at 2 nmol/kg, iv; format: ADME, organism-based; details: in vivo; outline: as §1
Mus musculus [8] = test: Antiobesity activity in sc dosed db/db mouse assessed as reduction of body weight; format: functional, organism-based
Mus musculus [9] = test: Antihyperglycaemic activity in sc dosed db/db mouse assessed as reduction of blood glucose level by glucose oxidase method; format: functional, organism-based; outline: as §2
[10] = target: T1, Glucagon-like peptide 1 receptor (Homo sapiens, UniProt P43220); test: Agonist activity at human GLP1 receptor expressed in BHK cells after 3 hrs by CRE firefly luciferase reporter gene assay in absence of human serum albumin; format: functional, cell-based
[11] = target: T1, Glucagon-like peptide 1 receptor; test: Displacement of [125I]-GLP1 from human GLP1 receptor expressed in BHK cells after 2 hrs in presence of 2% human serum albumin; format: cell-based
[12] = target: T1, Glucagon-like peptide 1 receptor; test: Displacement of [125I]-GLP1 from human GLP1 receptor expressed in BHK cells after 2 hrs in absence of human serum albumin; format: cell-based
[13] = Apparent volume of distribution in Gottingen mini pig at 0.5 nmol/kg, iv; format: ADME, organism-based, Sus scrofa; details: Gottingen minipig, in vivo, read-out: Vz; outline: as §1
[14] = Bioavailability in Gottingen mini pig at 1 nmol/kg, sc; format: ADME, organism-based, Sus scrofa; details: Gottingen minipig, in vivo; outline: as §1
[15] = Clearance in Gottingen mini pig at 0.5 nmol/kg, iv; format: ADME, organism-based, Sus scrofa; details: Gottingen minipig, in vivo; outline: as §1
[16] = Half life in Gottingen mini pig at 0.5 nmol/kg, iv; format: ADME, organism-based, Sus scrofa; details: Gottingen minipig, in vivo; outline: as §1
[17] = Mean residence time in Gottingen mini pig at 1 nmol/kg, sc; format: ADME, organism-based, Sus scrofa; details: Gottingen minipig, in vivo; outline: as §1

T1 sequence (P43220 whole entry): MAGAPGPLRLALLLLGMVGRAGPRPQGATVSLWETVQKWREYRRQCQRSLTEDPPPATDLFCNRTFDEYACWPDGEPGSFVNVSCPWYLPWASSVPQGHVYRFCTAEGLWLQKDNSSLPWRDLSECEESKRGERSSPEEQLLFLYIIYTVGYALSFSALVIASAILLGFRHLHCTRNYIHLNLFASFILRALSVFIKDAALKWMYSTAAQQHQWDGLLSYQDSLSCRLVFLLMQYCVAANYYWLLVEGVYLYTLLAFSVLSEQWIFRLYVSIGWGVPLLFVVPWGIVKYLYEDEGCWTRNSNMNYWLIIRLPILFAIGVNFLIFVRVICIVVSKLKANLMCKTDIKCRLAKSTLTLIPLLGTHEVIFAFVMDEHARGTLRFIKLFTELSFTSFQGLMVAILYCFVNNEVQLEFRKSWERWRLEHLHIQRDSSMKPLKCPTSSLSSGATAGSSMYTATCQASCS

Row | Compound | EC50 [10] [nM] | IC50 [11] [nM] | IC50 [12] [nM] | other results
1 | SEMAGLUTIDE [listing 1 of 2 here] |  |  |  | MRT (Sus scrofa [1]): 63.6 h; Vz (Sus scrofa [2]): 0.1019 L/kg; Tmax (Sus scrofa [3]): 12 h; EC50 (Mus musculus [4]): < 2 nmol/kg; CL (Sus scrofa [5]): 1.6 mL/h/kg; t1/2 (Homo sapiens): 165 h; F (Sus scrofa [6]): 94%; t1/2 (Sus scrofa [7]): 46.1 h
2 | SEMAGLUTIDE [listing 2 of 2 here] |  |  |  | Activity (Mus musculus [8]): Dose-dependent effect; Activity (Mus musculus [9]): Dose-dependent effect
3 | CC[C@H](C)[C@H](NC(=O)[C@H](Cc1ccccc1)NC(=O)[C@H](CCC(=O)O)NC(=O)[C@H](CCCCN)NC(=O)[C@H](C)NC(=O)[C@H](C)NC(=O)[C@H](CCC(N)=O)NC(=O)CNC(=O)[C@H](CCC(=O)O)NC(=O)[C@H](CC(C)C)NC(=O)[C@H](Cc1ccc(O)cc1)NC(=O)[C@H](CO)NC(=O)[C@H](CO)NC(=O)[C@@H](NC(=O)[C@H](CC(=O)O)NC(=O)[C@H](CO)NC(=O)[C@@H](NC(=O)[C@H](Cc1ccccc1)NC(=O)[C@@H](NC(=O)CNC(=O)[C@H](CCC(=O)O)NC(=O)C(C)(C)NC(=O)[C@@H](N)Cc1c[nH]cn1)[C@@H](C)O)[C@@H](C)O)C(C)C)C(=O)N[C@@H](C)C(=O)N[C@@H](Cc1c[nH]c2ccccc12)C(=O)N[C@@H](CC(C)C)C(=O)N[C@H](C(=O)N[C@@H](CCCNC(=N)N)C(=O)NCC(=O)N[C@@H](CCCNC(=N)N)C(=O)NCC(=O)N[C@@H](CCCCNC(=O)COCCOCCNC(=O)COCCOCCNC(=O)CCCCCCCCCCCCCCCCC(=O)O)C(=O)O)C(C)C | 0.0675 | 6.73 | 0.27 | 
4 | CC[C@H](C)[C@H](NC(=O)[C@H](Cc1ccccc1)NC(=O)[C@H](CCC(=O)O)NC(=O)[C@H](CCCCN)NC(=O)[C@H](C)NC(=O)[C@H](C)NC(=O)[C@H](CCC(N)=O)NC(=O)[C@H](CCCCNC(=O)COCCOCCNC(=O)COCCOCCNC(=O)CC[C@H](NC(=O)CCCCCCCCCCCCCCCCC(=O)O)C(=O)O)NC(=O)[C@H](CCC(=O)O)NC(=O)[C@H](CC(C)C)NC(=O)[C@H](Cc1ccc(O)cc1)NC(=O)[C@H](CO)NC(=O)[C@H](CO)NC(=O)[C@@H](NC(=O)[C@H](CC(=O)O)NC(=O)[C@H](CO)NC(=O)[C@@H](NC(=O)[C@H](Cc1ccccc1)NC(=O)[C@@H](NC(=O)CNC(=O)[C@H](CCC(=O)O)NC(=O)C(C)(C)NC(=O)[C@@H](N)Cc1c[nH]cn1)[C@@H](C)O)[C@@H](C)O)C(C)C)C(=O)N[C@@H](C)C(=O)N[C@@H](Cc1c[nH]c2ccccc12)C(=O)N[C@@H](CC(C)C)C(=O)N[C@H](C(=O)N[C@@H](CCCCN)C(=O)NCC(=O)N[C@@H](CCCNC(=N)N)C(=O)NCC(=O)O)C(C)C | 0.0027 | 17.7 | 0.06 | 
5 | CC[C@H](C)[C@H](NC(=O)[C@H](Cc1ccccc1)NC(=O)[C@H](CCC(=O)O)NC(=O)[C@H](CCCCNC(=O)COCCOCCNC(=O)COCCOCCNC(=O)CCCCCCCCCCCCCCC(=O)O)NC(=O)[C@H](C)NC(=O)[C@H](C)NC(=O)[C@H](CCC(N)=O)NC(=O)CNC(=O)[C@H](CCC(=O)O)NC(=O)[C@H](CC(C)C)NC(=O)[C@H](Cc1ccc(O)cc1)NC(=O)[C@H](CO)NC(=O)[C@H](CO)NC(=O)[C@@H](NC(=O)[C@H](CC(=O)O)NC(=O)[C@H](CO)NC(=O)[C@@H](NC(=O)[C@H](Cc1ccccc1)NC(=O)[C@@H](NC(=O)CNC(=O)[C@H](CCC(=O)O)NC(=O)C(C)(C)NC(=O)[C@@H](N)Cc1c[nH]cn1)[C@@H](C)O)[C@@H](C)O)C(C)C)C(=O)N[C@@H](C)C(=O)N[C@@H](Cc1c[nH]c2ccccc12)C(=O)N[C@@H](CC(C)C)C(=O)N[C@H](C(=O)N[C@@H](CCCNC(=N)N)C(=O)NCC(=O)N[C@@H](CCCNC(=N)N)C(=O)NCC(=O)O)C(C)C | 0.166 | 12.8 | 3.25 | 
6 | CC[C@H](C)[C@H](NC(=O)[C@H](Cc1ccccc1)NC(=O)[C@H](CCC(=O)O)NC(=O)[C@H](CCCCNC(=O)COCCOCCNC(=O)COCCOCCNC(=O)CC[C@H](NC(=O)CCCCCCCCCCCCC(=O)O)C(=O)O)NC(=O)[C@H](C)NC(=O)[C@H](C)NC(=O)[C@H](CCC(N)=O)NC(=O)CNC(=O)[C@H](CCC(=O)O)NC(=O)[C@H](CC(C)C)NC(=O)[C@H](Cc1ccc(O)cc1)NC(=O)[C@H](CO)NC(=O)[C@H](CO)NC(=O)[C@@H](NC(=O)[C@H](CC(=O)O)NC(=O)[C@H](CO)NC(=O)[C@@H](NC(=O)[C@H](Cc1ccccc1)NC(=O)[C@@H](NC(=O)CNC(=O)[C@H](CCC(=O)O)NC(=O)C(C)(C)NC(=O)[C@@H](N)Cc1c[nH]cn1)[C@@H](C)O)[C@@H](C)O)C(C)C)C(=O)N[C@@H](C)C(=O)N[C@@H](Cc1c[nH]c2ccccc12)C(=O)N[C@@H](CC(C)C)C(=O)N[C@H](C(=O)N[C@@H](CCCNC(=N)N)C(=O)NCC(=O)N[C@@H](CCCNC(=N)N)C(=O)NCC(=O)O)C(C)C | 0.0157 | 8.87 | 2.65 | 
7 | CCCCCCCCCCCCCCCC(=O)N[C@@H](CCC(=O)NCCCC[C@H](NC(=O)[C@H](C)NC(=O)[C@H](C)NC(=O)[C@H](CCC(N)=O)NC(=O)CNC(=O)[C@H](CCC(=O)O)NC(=O)[C@H](CC(C)C)NC(=O)[C@H](Cc1ccc(O)cc1)NC(=O)[C@H](CO)NC(=O)[C@H](CO)NC(=O)[C@@H](NC(=O)[C@H](CC(=O)O)NC(=O)[C@H](CO)NC(=O)[C@@H](NC(=O)[C@H](Cc1ccccc1)NC(=O)[C@@H](NC(=O)CNC(=O)[C@H](CCC(=O)O)NC(=O)[C@H](C)NC(=O)[C@@H](N)Cc1cnc[nH]1)[C@@H](C)O)[C@@H](C)O)C(C)C)C(=O)N[C@@H](CCC(=O)O)C(=O)N[C@@H](Cc1ccccc1)C(=O)N[C@H](C(=O)N[C@@H](C)C(=O)N[C@@H](Cc1c[nH]c2ccccc12)C(=O)N[C@@H](CC(C)C)C(=O)N[C@H](C(=O)N[C@@H](CCCNC(=N)N)C(=O)NCC(=O)N[C@@H](CCCNC(=N)N)C(=O)NCC(=O)O)C(C)C)[C@@H](C)CC)C(=O)O [LIRAGLUTIDE] |  |  |  | Vd [13]: 0.0674 L/kg; bioavailability [14]: 66%; clearance [15]: 3.8 mL/h/kg; half-life [16]: 12.4 h; MRT [17]: 23 h
8 | CC[C@H](C)[C@H](NC(=O)[C@H](Cc1ccccc1)NC(=O)[C@H](CCC(=O)O)NC(=O)[C@H](CCCCNC(=O)CCCCCCCCCCCCCCCCC(=O)O)NC(=O)[C@H](C)NC(=O)[C@H](C)NC(=O)[C@H](CCC(N)=O)NC(=O)CNC(=O)[C@H](CCC(=O)O)NC(=O)[C@H](CC(C)C)NC(=O)[C@H](Cc1ccc(O)cc1)NC(=O)[C@H](CO)NC(=O)[C@H](CO)NC(=O)[C@@H](NC(=O)[C@H](CC(=O)O)NC(=O)[C@H](CO)NC(=O)[C@@H](NC(=O)[C@H](Cc1ccccc1)NC(=O)[C@@H](NC(=O)CNC(=O)[C@H](CCC(=O)O)NC(=O)C(C)(C)NC(=O)[C@@H](N)Cc1c[nH]cn1)[C@@H](C)O)[C@@H](C)O)C(C)C)C(=O)N[C@@H](C)C(=O)N[C@@H](Cc1c[nH]c2ccccc12)C(=O)N[C@@H](CC(C)C)C(=O)N[C@H](C(=O)N[C@@H](CCCNC(=N)N)C(=O)NCC(=O)N[C@@H](CCCNC(=N)N)C(=O)NCC(=O)O)C(C)C | 0.269 | 27 | 1.86 | 
9 | CC[C@H](C)[C@H](NC(=O)[C@H](Cc1ccccc1)NC(=O)[C@H](CCC(=O)O)NC(=O)[C@H](CCCNC(=N)N)NC(=O)[C@H](C)NC(=O)[C@H](C)NC(=O)[C@H](CCC(N)=O)NC(=O)CNC(=O)[C@H](CCC(=O)O)NC(=O)[C@H](CC(C)C)NC(=O)[C@H](Cc1ccc(O)cc1)NC(=O)[C@H](CO)NC(=O)[C@H](CO)NC(=O)[C@@H](NC(=O)[C@H](CC(=O)O)NC(=O)[C@H](CO)NC(=O)[C@@H](NC(=O)[C@H](Cc1ccccc1)NC(=O)[C@@H](NC(=O)CNC(=O)[C@H](CCC(=O)O)NC(=O)C(C)(C)NC(=O)[C@@H](N)Cc1c[nH]cn1)[C@@H](C)O)[C@@H](C)O)C(C)C)C(=O)N[C@@H](C)C(=O)N[C@@H](Cc1c[nH]c2ccccc12)C(=O)N[C@@H](CC(C)C)C(=O)N[C@H](C(=O)N[C@@H](CCCNC(=N)N)C(=O)NCC(=O)N[C@@H](CCCNC(=N)N)C(=O)NCC(=O)N[C@@H](CCCCNC(=O)CCCCCCCCCCCCCCCCC(=O)O)C(=O)O)C(C)C | 0.0873 | 7.55 | 0.31 | 

Reference: ChEMBL document CHEMBL3616405 (J Med Chem, 2015)
